Results on 44 molecules are retold here after ChEMBL document CHEMBL1131297, “N-(2-Benzoylphenyl)-L-tyrosine PPARgamma agonists. 3. Structure-activity relationship and optimization of the N-aryl substituent” (J Med Chem, 1998).

A word on the Ki: it is a dissociation constant, usually derived from enzyme kinetics or from competition with a known ligand. The EC50 is the concentration at which the effect is half-maximal. A high value points to a need for much substance.

Converted amounts (≈) assume the structure as drawn.

Series [1] in a line: Solubility in phosphate buffer at pH 7.4. The class given is physicochemical. An outline of the steps:
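Solubility in 0.06 M phosphate buffer, pH 7.4, in temperature-controlled shaking water baths. Samples were drawn, passed through a 0.22-µm filter, diluted in water/acetonitrile (60:40), and quantified by HPLC on a phenyl reverse-phase column. Reported in mg/mL.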

The target of series [2] is T1, Peroxisome proliferator-activated receptor gamma (Homo sapiens, UniProt P37231).
T1 sequence (P37231 whole entry): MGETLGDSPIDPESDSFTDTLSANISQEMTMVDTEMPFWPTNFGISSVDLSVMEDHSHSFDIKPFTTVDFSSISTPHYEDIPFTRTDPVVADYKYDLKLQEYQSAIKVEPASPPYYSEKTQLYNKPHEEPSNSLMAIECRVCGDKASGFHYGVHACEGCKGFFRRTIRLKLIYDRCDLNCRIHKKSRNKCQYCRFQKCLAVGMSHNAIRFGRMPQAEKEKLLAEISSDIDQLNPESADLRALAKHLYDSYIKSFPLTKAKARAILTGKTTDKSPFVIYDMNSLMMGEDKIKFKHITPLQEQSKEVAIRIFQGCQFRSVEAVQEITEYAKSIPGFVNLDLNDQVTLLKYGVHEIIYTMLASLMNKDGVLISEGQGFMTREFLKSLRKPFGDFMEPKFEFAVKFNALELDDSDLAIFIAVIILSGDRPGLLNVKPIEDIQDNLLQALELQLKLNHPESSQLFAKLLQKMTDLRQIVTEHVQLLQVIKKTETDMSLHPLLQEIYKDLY
Put plainly: Binding affinity against peroxisome proliferator activated receptor gamma (PPAR-gamma).

Series [3] has as its target T1, Peroxisome proliferator-activated receptor gamma. Put plainly: in vitro agonist activity against peroxisome proliferator activated receptor-gamma (PPAR-gamma), using alkaline phosphatase activity transactivator assay. The class given is functional.
Series [4] in a line: Solubility in simulated gastric fluid. The class given is physicochemical. To be noted: read-out: S. Summed up: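 Solubility in simulated gastric fluid, pH 1.2, in temperature-controlled shaking water baths. Samples were drawn, passed through a 0.22-µm filter, diluted in water/acetonitrile (60:40), and quantified by HPLC on a phenyl reverse-phase column.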
Series [5] addresses T1, Peroxisome proliferator-activated receptor gamma. Kind of series: The compound was tested functionally in vitro for inducing 50% of the maximum alkaline phosphatase activity (Transactivation) against Peroxisome proliferator activated receptor gamma. The class given is functional.
For series [6] the target is unchanged. Kind of series: The compound was tested in vitro for inhibiting the 50% binding of Peroxisome proliferator activated receptor gamma. Summed up:
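Radioligand competition binding to the human PPARγ ligand-binding domain. IC50 is the concentration inhibiting 50% of specific radioligand binding. Apparent Ki = IC50/(1 + [L]/Kd), where [L] is the radioligand concentration and Kd its dissociation constant. Reported as pKi (−log Ki).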

With `Cc1oc(-c2ccccc2)nc1CCOc1ccc(CC(Nc2ccccc2C(=O)c2ccc(CO)cc2)C(=O)O)cc1` (stereo not given), the solubility was 75 µg/mL (≈ 130 µM) in series [1] and 22 µg/mL (≈ 38.2 µM) in series [4]. The molecule further showed a Ki in series [2] of 4.17 nM. Moreover, the midpoint of the response in series [3], the EC50, lay at 17.4 nM.
In the case of `COc1cccc(C(=O)c2ccccc2NC(Cc2ccc(OCCN(C)c3nc4ccccc4o3)cc2)C(=O)O)c1` (stereo not given), the Ki in series [2] is 2.29 nM. The EC50 in series [3] was 117 nM.
The matching figures for `Cc1oc(-c2ccccc2)nc1CCOc1ccc(CC(Nc2ccccc2C(=O)c2cccc(C(=O)O)c2)C(=O)O)cc1` (stereo not given): 813 nM and 209 nM.
`CN(CCOc1ccc(CC(Nc2ccccc2C(=O)c2cccc3ccccc23)C(=O)O)cc1)c1nc2ccccc2o1` (stereo not given) showed an EC50 in series [5] of 85.1 nM. The molecule also showed a Ki in series [6] of 3.24 nM.
The molecule `CN(CCOc1ccc(CC(Nc2ccccc2C(=O)c2ccc(C(F)(F)F)cc2)C(=O)O)cc1)c1nc2ccccc2o1` (stereo not given) gave a Ki in series [2] of 5.13 nM. Further, the EC50 in series [3] is 24 nM.
The matching figures for `CN(CCOc1ccc(CC(Nc2ccc(Cl)cc2C(=O)c2ccccc2)C(=O)O)cc1)c1nc2ccccc2o1` (stereo not given): 8.71 nM and 89.1 nM.
`Cc1ccccc1C(=O)c1ccccc1NC(Cc1ccc(OCCN(C)c2nc3ccccc3o2)cc1)C(=O)O` (stereo not given): in series [3], the EC50 was 9.33 nM. This lies in the single-digit nanomolar range.
The molecule `Cc1oc(-c2ccccc2)nc1CCOc1ccc(CC(Nc2ccccc2C(=O)c2cccc(CO)c2)C(=O)O)cc1` (stereo not given) displayed a solubility in series [1] of 1340 µg/mL (≈ 2320 µM). Also, in series [2], affinity was put at a Ki of 3.39 nM. This molecule also showed an EC50 in series [3] of 24.5 nM.
Molecule `CN(CCOc1ccc(CC(Nc2ccccc2C(=O)c2ccsc2)C(=O)O)cc1)c1nc2ccccc2o1` (stereo not given) showed a Ki in series [2] of 2.34 nM. Moreover, in series [3], the midpoint of the response, the EC50, lay at 63.1 nM.
The matching figures for `CN(CCOc1ccc(CC(Nc2ccccc2C(=O)c2ccccc2C(F)(F)F)C(=O)O)cc1)c1nc2ccccc2o1` (stereo not given): 2.69 nM and 39.8 nM.
For `CN(CCOc1ccc(CC(Nc2ccccc2C(=O)c2cccs2)C(=O)O)cc1)c1nc2ccccc2o1` (stereo not given), in that order: 2.75 nM and 45.7 nM.
`CN(CCOc1ccc(CC(Nc2ccccc2C(=O)c2cccc(C(F)(F)F)c2)C(=O)O)cc1)c1nc2ccccc2o1` (stereo not given) had an inhibition constant Ki in series [2] of 2.63 nM. Also, the concentration for a half-maximal effect (EC50) in series [3] is 11.7 nM.
Take `Cc1oc(-c2ccccc2)nc1CCOc1ccc(CC(Nc2ccccc2C(=O)N(C)C)C(=O)O)cc1` (stereo not given): the inhibition constant (Ki) in series [2] is 251 nM. It took 562 nM to reach a half-maximal effect in series [3] (EC50).
For `CN(CCOc1ccc(CC(Nc2ccccc2C(=O)C2CCCCCC2)C(=O)O)cc1)c1nc2ccccc2o1` (stereo not given), in that order: 39.8 nM and 7.76 nM.
In turn, `COc1ccccc1C(=O)c1ccccc1NC(Cc1ccc(OCCN(C)c2nc3ccccc3o2)cc1)C(=O)O` (stereo not given) gave an EC50 in series [3] of 38 nM. This lies in the double-digit nanomolar range.
Molecule `CN(CCOc1ccc(CC(Nc2ccccc2C(=O)c2ccc(OCc3ccccc3)cc2)C(=O)O)cc1)c1nc2ccccc2o1` (stereo not given) gave a Ki in series [2] of 66.1 nM. The molecule also gave an EC50 in series [3] of 759 nM.
For `CNC(=O)c1ccccc1NC(Cc1ccc(OCCc2nc(-c3ccccc3)oc2C)cc1)C(=O)O` (stereo not given), in that order: 15.5 nM and 32.4 nM.
For `CCCOC(=O)c1ccccc1NC(Cc1ccc(OCCc2nc(-c3ccccc3)oc2C)cc1)C(=O)O` (stereo not given), in that order: 2.4 nM and 0.302 nM.
As to `CN(CCOc1ccc(CC(Nc2ccccc2C(=O)c2cccc(OCc3ccccc3)c2)C(=O)O)cc1)c1nc2ccccc2o1` (stereo not given), the EC50 in series [5] was 741 nM. In addition, in series [6], the affinity corresponds to a Ki of 53.7 nM.
`CCOC(=O)c1ccccc1NC(Cc1ccc(OCCc2nc(-c3ccccc3)oc2C)cc1)C(=O)O` (stereo not given) gave a Ki in series [2] of 3.02 nM. Besides, a half-maximal response in series [3] (EC50) required 0.912 nM.
As to `Cc1oc(-c2ccccc2)nc1CCOc1ccc(CC(Nc2ccccc2C(=O)c2cccnc2)C(=O)O)cc1` (stereo not given), the solubility was 55 µg/mL (≈ 100 µM) in series [1] and 18 µg/mL (≈ 32.9 µM) in series [4]. The same molecule had a Ki in series [2] of 0.933 nM. Moreover, the response in series [3] was half-maximal at 1.48 nM (EC50).
`CN(CCOc1ccc(CC(Nc2ccccc2C(=O)c2ccccc2)C(=O)O)cc1)c1nc2ccccc2o1` (stereo not given): the affinity in series [2], expressed as Ki, was 1.48 nM.
In series [2], `Cc1oc(-c2ccccc2)nc1CCOc1ccc(CC(Nc2ccccc2C(=O)OC(C)C)C(=O)O)cc1` (stereo not given) showed an inhibition constant Ki of 0.977 nM. Moreover, in series [3], the EC50 is 0.575 nM.
For `Cc1oc(-c2ccccc2)nc1CCOc1ccc(CC(Nc2ccccc2C(=O)c2ccc(C(=O)O)cc2)C(=O)O)cc1` (stereo not given), in that order: 646 nM and 7590 nM.
The matching figures for `CN(CCOc1ccc(CC(Nc2ccncc2C(=O)c2ccccc2)C(=O)O)cc1)c1nc2ccccc2o1` (stereo not given): 155 nM and 9330 nM.
The matching figures for `COc1ccc(C(=O)c2ccccc2NC(Cc2ccc(OCCN(C)c3nc4ccccc4o3)cc2)C(=O)O)cc1` (stereo not given): 5.62 nM and 32.4 nM.
`CN(CCOc1ccc(CC(Nc2ccccc2C(=O)C2CCCC2)C(=O)O)cc1)c1nc2ccccc2o1` (stereo not given) gave an inhibition constant Ki in series [2] of 6.46 nM. The same molecule gave a 50% effective concentration (EC50) in series [3] of 18.2 nM.
In turn, `CN(CCOc1ccc(CC(Nc2cscc2C(=O)c2ccccc2)C(=O)O)cc1)c1nc2ccccc2o1` (stereo not given) had a Ki in series [2] of 2.57 nM. The half-maximal effective concentration (EC50) in series [3] was 8.32 nM.
As to `Cc1cccc(C(=O)c2ccccc2NC(Cc2ccc(OCCN(C)c3nc4ccccc4o3)cc2)C(=O)O)c1` (stereo not given), the affinity in series [2], expressed as Ki, was 2.69 nM. The molecule further had a concentration giving a half-maximal response (EC50) in series [3] of 16.6 nM.
For `Cc1ccc(C(=O)c2ccccc2NC(Cc2ccc(OCCN(C)c3nc4ccccc4o3)cc2)C(=O)O)cc1` (stereo not given), in that order: 2.82 nM and 8.51 nM.
Take `Cc1oc(-c2ccccc2)nc1CCOc1ccc(C[C@@H](Nc2ccccc2C(=O)C2CCCCC2)C(=O)O)cc1`: the solubility is 52 µg/mL (≈ 94.1 µM) in series [1] and 2 µg/mL (≈ 3.62 µM) in series [4]. In addition, the inhibitory constant (Ki) in series [2] is 191 nM. In addition, in series [3], the half-maximal effective concentration (EC50) is 15.1 nM.
With `CN(CCOc1ccc(C[C@@H](Nc2ccccc2C(=O)C2CCCCC2)C(=O)O)cc1)c1nc2ccccc2o1`, in series [2], the Ki was 1550 nM. This molecule also had an EC50 in series [3] of over 10000 nM.
On to `Cc1oc(-c2ccccc2)nc1CCOc1ccc(C[C@H](Nc2ccccc2C(=O)C2CCCCC2)C(=O)O)cc1`, for which the EC50 in series [3] is 0.282 nM.
In series [2], `CN(CCOc1ccc(C[C@H](Nc2ccccc2C(=O)C2CCCCC2)C(=O)O)cc1)c1nc2ccccc2o1` gave a Ki of 4.07 nM. Further, in series [3], the 50% effective concentration (EC50) is 2.88 nM.
As for `CSc1nc(NC(Cc2ccc(OCCN(C)c3nc4ccccc4o3)cc2)C(=O)O)c(C(=O)c2ccccc2)s1` (stereo not given), the affinity in series [2], expressed as Ki, was 42.7 nM. The same molecule had a concentration for a half-maximal effect (EC50) in series [3] of 4070 nM.
On to `Cc1oc(-c2ccccc2)nc1CCOc1ccc(CC(Nc2ccccc2C(=O)c2cccc(CN(C)C)c2)C(=O)O)cc1` (stereo not given), for which the solubility in series [1] and in series [4] was 9 µg/mL (≈ 14.9 µM) throughout. In series [3], this molecule showed a concentration giving a half-maximal response (EC50) of 417 nM.
`CN(CCOc1ccc(CC(Nc2ccsc2C(=O)c2ccccc2)C(=O)O)cc1)c1nc2ccccc2o1` (stereo not given) had an inhibition constant (Ki) in series [2] of 9.77 nM. The molecule also had an EC50 in series [3] of 12 nM.
With `CN(CCOc1ccc(CC(Nc2ccccc2C(=O)c2ccc(-c3ccccc3)cc2)C(=O)O)cc1)c1nc2ccccc2o1` (stereo not given), the EC50 in series [5] was 24 nM. In addition, affinity in series [6] was put at a Ki of 49 nM.
Take `Cc1oc(-c2ccccc2)nc1CCOc1ccc(CC(Nc2ccccc2C(=O)c2cccc(N)c2)C(=O)O)cc1` (stereo not given): the solubility in series [1] was 525 µg/mL (≈ 935 µM); in series [4] it was 3 µg/mL (≈ 5.34 µM). This molecule also gave a Ki in series [2] of 3.24 nM. In addition, the response in series [3] was half-maximal at 8.91 nM (EC50).
Turning to `Cc1oc(-c2ccccc2)nc1CCOc1ccc(CC(Nc2ccccc2C(=O)O)C(=O)O)cc1` (stereo not given), the inhibitory constant (Ki) in series [2] was over 3160 nM. The molecule further had a 50% effective concentration (EC50) in series [3] of 4900 nM.
Molecule `Cc1oc(-c2ccccc2)nc1CCOc1ccc(CC(Nc2ccccc2C(=O)c2ccc(CN(C)C)cc2)C(=O)O)cc1` (stereo not given) showed an inhibition constant Ki in series [2] of 15.5 nM. Besides, the response in series [3] was half-maximal at 407 nM (EC50).
In series [2], `Cc1ccc(NC(Cc2ccc(OCCN(C)c3nc4ccccc4o3)cc2)C(=O)O)c(C(=O)c2ccccc2)c1` (stereo not given) showed an inhibition constant Ki of 13.5 nM. In addition, it took 229 nM to reach a half-maximal effect in series [3] (EC50).
For `Cc1oc(-c2ccccc2)nc1CCOc1ccc(CC(Nc2ccccc2C(=O)c2ccncc2)C(=O)O)cc1` (stereo not given), the solubility in series [1] was 1150 µg/mL (≈ 2100 µM); in series [4] it was 87 µg/mL (≈ 159 µM). The response in series [3] was half-maximal at 0.912 nM (EC50).
For `CN(CCOc1ccc(CC(Nc2sccc2C(=O)c2ccccc2)C(=O)O)cc1)c1nc2ccccc2o1` (stereo not given), the inhibition constant (Ki) in series [2] was 23.4 nM. Moreover, the midpoint of the response in series [3], the EC50, lay at 38 nM.
